# STEP block – STEP phosphatase inhibitors, primary screen, biochemical, fluorescence intensity, uHTS | AID 588621, 2011 | recombinant STEP, OMFP fluorogenic substrate | Tyrosine-protein phosphatase non-receptor type 5 (Homo sapiens), P54829 | hit rate 0.25% among 360,000 | inhibition, % at 20 µM;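 active = inhibition at 20 µM, scaled per plate between control wells, above about 37%, limit read from the data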;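 note: 0% = DMSO with enzyme and substrate and 100% = substrate only without enzyme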
#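 medium = Bis-Tris buffer pH 6.0, 2.5 mM DTT, 0.005% Tween 20 | test system = STEP (striatal-enriched tyrosine phosphatase) enzyme, cell-free | measure = normalized % inhibition | compound dosing = 20 µM, 1% DMSO | also added = 25 µM OMFP | schedule = reaction 20 min, ambient temperature | measured by = fluorescence read at 480 nm ex / 540 nm em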
# Scp-1 inhibitor – Scp-1 phosphatase inhibitors, primary screen, biochemical, colorimetric, uHTS; Carboxy-terminal domain RNA polymerase II polypeptide A small phosphatase 1 (Homo …; hit rate 0.88% among 340,000; inhibition, % at 20 µM; Recombinant Scp1, phosphopeptide, malachite green phosphate absorbance;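 active = inhibition above about 50% at 20 µM, limit read from the data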;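 note: plate controls were DMSO wells with enzyme for no effect and wells lacking enzyme for full effect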
#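 System: SCP-1 catalytic domain; Reagent: Phospho 17-mer peptide substrate; Doses: one concentration, 20 µM, with 1.0% DMSO; Incubation: 45 min room-temperature reaction, 5 min colour, 30 min stabiliser; Signal: Phosphate-binding colour reagent, absorbance read at 630 nm.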
# DNMT1 inh – human DNMT1 methyltransferase inhibitors, primary screen, biochemical, molecular beacon, fluorescence, HinP1I cleavage, uHTS | DNA (cytosine-5)-methyltransferase 1 (Homo sapiens), P26358 | inhibition (reported as % activation of signal), % at 10 µM | hit rate 0.83% among 360,000; in the data active = inhibition above about 50%
# Target sequence (P26358 504-1616 limits assumed): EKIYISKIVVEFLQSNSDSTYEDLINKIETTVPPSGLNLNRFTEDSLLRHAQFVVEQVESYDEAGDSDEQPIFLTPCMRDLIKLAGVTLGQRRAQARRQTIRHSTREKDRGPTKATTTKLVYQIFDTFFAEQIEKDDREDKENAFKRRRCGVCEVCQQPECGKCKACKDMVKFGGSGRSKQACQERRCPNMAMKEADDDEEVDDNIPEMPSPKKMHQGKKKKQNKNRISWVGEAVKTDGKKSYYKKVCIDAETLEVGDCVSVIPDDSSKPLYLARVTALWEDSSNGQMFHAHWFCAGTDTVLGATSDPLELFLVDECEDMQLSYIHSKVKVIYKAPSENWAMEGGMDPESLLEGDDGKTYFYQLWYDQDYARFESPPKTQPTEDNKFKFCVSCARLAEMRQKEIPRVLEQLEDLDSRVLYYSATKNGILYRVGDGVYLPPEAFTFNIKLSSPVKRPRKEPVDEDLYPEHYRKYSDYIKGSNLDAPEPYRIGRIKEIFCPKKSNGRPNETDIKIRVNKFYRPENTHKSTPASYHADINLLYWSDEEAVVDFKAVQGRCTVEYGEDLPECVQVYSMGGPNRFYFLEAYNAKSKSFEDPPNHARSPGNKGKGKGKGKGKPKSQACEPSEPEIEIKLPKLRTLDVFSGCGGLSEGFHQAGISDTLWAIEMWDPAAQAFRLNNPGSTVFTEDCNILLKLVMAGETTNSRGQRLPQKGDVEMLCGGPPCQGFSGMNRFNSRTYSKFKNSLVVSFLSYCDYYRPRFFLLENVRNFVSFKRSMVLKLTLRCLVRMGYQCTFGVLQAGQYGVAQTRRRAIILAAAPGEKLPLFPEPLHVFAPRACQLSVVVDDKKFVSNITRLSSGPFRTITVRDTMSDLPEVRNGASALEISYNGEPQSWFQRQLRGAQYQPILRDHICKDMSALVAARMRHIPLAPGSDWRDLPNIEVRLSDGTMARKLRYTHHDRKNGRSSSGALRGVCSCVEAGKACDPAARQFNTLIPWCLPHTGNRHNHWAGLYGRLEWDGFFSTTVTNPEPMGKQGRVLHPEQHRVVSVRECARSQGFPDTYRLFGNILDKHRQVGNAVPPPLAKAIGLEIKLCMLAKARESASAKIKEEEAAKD
# LMPTP block – LMPTP phosphatase inhibitors, primary screen, biochemical, fluorescence intensity, uHTS; Low molecular weight phosphotyrosine protein phosphatase (Homo sapiens), P24666; recombinant LMPTP-A, OMFP fluorogenic substrate; inhibition, % at 20 µM; hit rate 0.22% among 360,000; AID 651560, 2012;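 active = compounds that cut the enzyme signal by at least half of the control window in the single-dose screen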;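 note: plate controls were DMSO wells with enzyme plus substrate for no effect and substrate without enzyme for full effect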
#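 test system = LMPTP-A | amount = 0.625 nM LMPTP-A final | reagent = fluorogenic phosphatase substrate OMFP at 400 µM final | incubation = 50 min at room temperature | benchmarks = no-enzyme low control, uninhibited high control | medium = Bis-Tris pH 6.0, DTT, detergent | signal = fluorescence intensity of OMFP turnover product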
# SUMO1 PPI mod – modulators of SUMO1 protein-protein interactions, primary screen, biochemical, uHTS | AID 602429, 2012 | hit rate 0.33% among 360,000 | SUMO1 binding to a labelled peptide, TR-FRET, 1 h | Small ubiquitin-related modifier 1 (Homo sapiens), P63165 | inhibition, % at 20 µM; in the data active = inhibition above about 37%
# DNMT1 confirm – DNMT1 methyltransferase inhibitor retest, confirmation, biochemical, molecular beacon, fluorescence, single concentration. shares compounds with DNMT1 inh. DNMT1 molecular beacon HinP1I cleavage. inhibition, % at 10 µM. hit rate 8% among 2,300. AID 602385, 2012;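 active = average inhibition of at least 30% in the single-concentration confirmation test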
# Beacon interf – shows spectral interference in the DNMT1 beacon assay | shares compounds with DNMT1 inh | DNMT1 molecular beacon spectral interference counterscreen, fluorescence 485/520 | activation (fluorescence interference), % at 10 µM | hit rate 1% among 2,300 | AID 602387;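 active = activation of at least 30% at 10 µM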;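 note: DNMT1 catalytic domain with a HinP1I cleavage step and a FAM/dabcyl DNA beacon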
# An asterisk follows results filed as active; . = not tested or not shown. Most compounds without a hit are left out; they make up all but 1.7% or so of the library.
SMILES,STEP block,Scp-1 inhibitor,DNMT1 inh,LMPTP block,SUMO1 PPI mod,DNMT1 confirm,Beacon interf
Cc1cccc(N=C2NC(=O)/C(=C/C=C/c3ccco3)S2)c1,0.4,15.3,85.1*,6.3,13.7,14.4,1.4
COc1ccc(N2CCN(C(C)C(=O)Nc3nnc(C)s3)CC2)cc1 (stereo not drawn),-2.0,-5.0,8.3,-2.5,-3.8,.,.
S=c1[nH]nc(-c2cc(-c3ccccc3)n[nH]2)n1/N=C/c1ccc(Cl)c(Cl)c1,-1.0,3.8,83.1*,21.1,98.2*,8.8,0.4
Clc1ccc(NNc2ccnc3cc(Cl)ccc23)cc1,-3.1,24.3,14.1,0.8,-0.2,.,.
C=CCn1c(O)c(N=NC(=O)CNC(=O)/C=C/c2ccc(OC)cc2)c2ccccc21,-1.0,-0.3,-1.5,0.7,-30.0,.,.
O=C(O)C1CSC(c2ccco2)N1 (stereo not drawn),31.9,66.6*,96.9*,57.6*,23.0,17.3,-3.7
NC(=O)C1CCN(C(=O)c2cc3ccccc3cc2O)CC1,-1.6,-2.3,-0.1,0.1,-4.4,.,.
Cc1ccc(S(=O)(=O)c2cc(Nc3ccccc3)ccc2O)cc1,-1.4,-5.8,-22.8,1.9,-6.6,.,.
S=C(Nc1ccc(Cl)cc1)Nc1ccc2c(c1)OCCO2,-1.8,1.1,72.1*,0.5,13.2,2.2,3.0
C[C@H](CO)N1C[C@H](C)[C@@H](CN(C)C(=O)NC2CCCCC2)Oc2c(NC(=O)Cc3ccccc3)cccc2C1=O,-2.6,-11.3,4.7,-1.8,0.0,.,.
CCC1CCC(C(=O)NNC(=O)c2cc(-c3ccco3)[nH]n2)CC1 (stereo not drawn),2.8,10.6,51.4*,0.2,2.0,1.6,5.7
Cc1cc(C)cc(OCc2nc3ncc(Br)cc3[nH]2)c1,0.6,-6.7,59.4*,1.5,-1.9,2.3,1.6
CC[C@]12c3[nH]c4cc(CCC(=O)N(C)C)ccc4c3CCN1C(=O)[C@@H](CC(=O)NCc1cccc(C(F)(F)F)c1)C[C@@H]2C(=O)N1CCN(C(=O)c2ccco2)CC1,2.7,3.9,52.6*,-2.2,4.1,2.8,3.1
CCCNC(=O)C1(C)CCN(CCS(=O)(=O)c2ccc(C)cc2)C1 (stereo not drawn),-0.5,.,-8.5,1.6,-1.6,.,.
Cc1ccccc1NC(=O)c1cc(-c2ccco2)nc2ccccc12,14.2,84.1*,46.1,11.6,1.0,1.2,3.0
CCOC(=O)c1c2ccc(OCC(=O)N/N=C/c3ccc(C)cc3)cc2n2ccccc12,2.5,5.6,72.2*,1.8,3.0,4.7,-1.8
C=CCn1c(SCC(=O)Nc2ccc3c(c2)OCO3)nnc1-c1ccccc1,0.7,4.8,52.1*,3.2,-1.5,1.4,5.9
Clc1ccc2c(N/N=C/c3cccnc3)ccnc2c1,-1.4,-3.4,11.7,6.9,-9.8,.,.
Cc1ccccc1/C=N/Nc1ccnc2cc(Cl)ccc12,16.4,5.4,69.8*,4.8,26.3,2.8,-2.1
CC(=O)Nc1ccc(NC(=O)c2c(-c3ccccc3Cl)noc2C)c(C)c1,-3.7,-4.2,2.1,-2.5,2.4,.,.
CCOc1ccc(CCNC(=O)CN2C(=O)NC(CCSC)C2=O)cc1OCC (stereo not drawn),-4.6,-1.9,0.3,-2.7,0.8,.,.
COc1cccc(CNC(=O)Cc2ccc(Br)cc2)c1,-1.9,-0.2,69.7*,-0.3,7.2,1.9,2.1
O=c1[nH]c(C(Cl)Cl)nc2sc3c(c12)CCN(Cc1ccccc1)C3,0.0,-2.1,86.6*,77.0*,24.5,18.0,2.9
CCO[C@@H]1OC(C(N)=O)=C[C@H](c2ccc(C(F)(F)F)cc2)[C@H]1CCCO,-4.1,-2.7,70.8*,-1.8,-0.6,0.7,0.5
CCc1c(C)nc2c(-c3ccccc3OC)c(C)[nH]n2c1=O,0.4,-2.4,-2.7,-1.6,0.1,.,.
SMILES,STEP block,Scp-1 inhibitor,DNMT1 inh,LMPTP block,SUMO1 PPI mod,DNMT1 confirm,Beacon interf
COc1cccc(-c2cc(=O)c3cc(NC(=O)c4ccc(Cl)cc4)ccc3[nH]2)c1,1.9,7.9,65.5*,-0.9,2.3,-0.5,-0.9
CC12CC3CC(C)(C1)CC(C(=O)NNC(=O)c1ccncc1)(C3)C2,-0.9,-2.0,-0.9,0.4,-4.3,.,.
S=c1[nH]nc(-c2cc(-c3ccccc3)n[nH]2)n1/N=C/C=C/c1ccco1,4.9,-3.3,62.4*,11.6,29.2,0.7,1.1
COc1ccc2c(c1)N(C)/C(=C1/SC(=NCc3ccccc3)N(c3ccccc3)C1=O)S2,-1.3,8.6,52.6*,-2.3,-17.4,3.3,-0.4
CCc1nnc(NC(=O)COc2ccccc2[N+](=O)[O-])s1,-2.8,-11.4,1.8,-1.1,-12.6,.,.
Oc1ccc(/C=N/Nc2ccnc3cc(Cl)ccc23)c(O)c1,5.8,-9.0,84.4*,32.7,111.7*,3.8,0.5
C=CCOc1ccc(C(c2c(C(=O)O)[nH]c3ccccc23)c2c(C(=O)O)[nH]c3ccccc23)cc1,-3.5,-18.6,86.2*,2.5,15.1,14.0,-0.9
C#CCOCCOCCOCCNc1nc(N2CCOCC2)nc(N2CCN(C(=O)CCCCCCCCCCNC(=O)[C@H]([C@@H](C)CC)n3cc(CCCCN=C(N)N)nn3)CC2)n1,0.6,12.4,8.7,1.5,-40.2,.,.
Cc1ccc(/C=N/NC(=O)c2nnn(-c3nonc3N)c2CSc2ccc(Cl)cc2)o1,-1.4,-2.2,-4.7,2.5,-2.4,.,.
CCc1ccc(S(=O)(=O)N2CCN(c3ccccc3OC)CC2)cc1,3.9,-8.1,-2.1,0.1,0.2,.,.
CCn1c(SCC(=O)N2CCN(c3ccccc3)CC2)nc2c([nH]c3ccccc32)c1=O,1.1,-7.2,40.8,-0.1,0.3,.,.
COc1ccccc1Nc1nn2c(=O)c3ccc(C(=O)N4CCCCC4)cc3nc2s1,1.1,-5.5,-2.4,1.5,4.5,.,.
C=C1C(=O)OC2C1CCC(C)=C1C(=O)C3OC3(C)C12 (stereo not drawn),-2.1,4.1,72.2*,-0.9,4.2,7.6,7.5
C=CCn1c(NC(=O)c2ccccc2Cl)c(C#N)c2nc3ccccc3nc21,4.2,-7.2,63.9*,11.8,53.0*,-1.2,-3.6
COc1cc(C(=O)c2nccc3cc(OC)c(OC)cc23)c([N+](=O)[O-])cc1OC,2.9,-7.1,58.3*,3.0,8.7,-0.1,-1.7
Cc1ccccc1OCC(=O)NCCCNC(=O)c1ccncc1,-0.7,-0.6,77.5*,-0.3,-1.6,1.5,3.8

# Bioassay records deposited in PubChem BioAssay by Sanford-Burnham Center for Chemical Genomics.
